Only some compounds are listed: those with a hit (about 6.4% of all), similar ones and a draw of the others.
HUVEC inhibit: human endothelial cell proliferation inhibition; HUVEC proliferation, CellTiter-Glo luminescence, 72 h; hits give low values; viability, % at 10 µM (by protocol); 1.1% of 86,000 active;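 active means viability at or below 30%; inactive means viability above 30%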
E coli WT exp: growth inhibitors of E. coli BW25113 wild type; OD600 absorbance; growth inhibition, % at 100 µM; 0.15% of 98,000 active; AID 710;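 active means growth inhibition above about 50% at one test dose, limit read from the data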;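 further: growth measured after 20 h incubation at 37 °C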
tolC growth inh: blocks growth of E. coli BW25113 tolC mutant; OD615; 2.2% of 65,000 active; AID 573; growth inhibition, % at 10 µM (by protocol);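 active means growth inhibition at or above a cutoff equal to the mean over every tested compound plus 3 SD, cut at about 60% in these data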;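 further: growth measured after 20 h incubation at 37 °C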
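Test system: tolC-deleted E. coli BW25113 | Medium: LB with kanamycin 50 µg/mL | Compound dosing: Single concentration, 10 µM final per compound | Schedule: 37 °C, 20 h exposure | Measured by: OD at 615 nm | Evaluation: Percent growth inhibition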
H69AR growth 86K: growth inhibitors of human H69AR lung tumor cells; 6% of 85,000 active; viability, % at 10 µM; H69AR lung tumor viability, ATP luminescence, 72 h; hits give low values; AID 598;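 active means viability at or below 40%; inactive means viability above 40%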;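 further: multidrug resistant small cell line overexpressing MRP-1 efflux transporter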
Jurkat tox 60K: reduces viability or proliferation of Jurkat cells. AID 463. Jurkat E6.1 viability, ATP luminescence, 48 h. 1.2% of 56,000 active. inhibition, % at 4 µM;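 active means inhibition above the mean inhibition of all tested compounds plus 3 SD, cut at about 28% in these data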
Lung fibro prol: blocks proliferation of human lung fibroblasts | LL 47 human lung fibroblast viability, ATP luminescence; hits give low values | AID 719 | viability, % at 10 µM | 1.1% of 85,000 active;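 active means viability at or below 50% in the single dose screen; inactive means viability above 50%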;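 further: compound exposure lasted 72 h before the ATP readout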
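Times – overnight cell rest, 72 h compound treatment at 37 °C · Test system – human lung fibroblast line LL 47, low passage · Amount – 1,150 cells in each well · Controls – cell-only wells, no compound · Doses – 0.1% DMSO in all compound wells · Measured by – CellTiter-Glo luminescence · Buffer or medium – IMEM plus 15% FBS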
Hits are given with their value.

`CC(C)(C)c1ccc(-c2csc(NNC3=NCCCCC3)n2)cc1` gave E coli WT exp inactive.
Screening CC(=O)Nc1ccc(S(=O)(=O)NC2(C(F)(F)F)NC(=O)N(C3CCCC3)C2=O)cc1 (centres undefined) returned HUVEC inhibit inactive, E coli WT exp inactive, tolC growth inh inactive, H69AR growth 86K inactive, Jurkat tox 60K inactive and Lung fibro prol inactive.
Screening Cc1ccc(C(=O)n2nc(-c3ccccc3)nc2NCc2ccco2)cc1 returned HUVEC inhibit inactive, E coli WT exp inactive, H69AR growth 86K inactive and Lung fibro prol inactive.
For O=c1oc(-c2cccc(Cl)c2)nc2c1cnn2-c1ccccc1 the results were HUVEC inhibit inactive, E coli WT exp inactive, H69AR growth 86K inactive and Lung fibro prol inactive.
CC(=O)Cn1c(N2CCC(Cc3ccccc3)CC2)nc2c1c(=O)[nH]c(=O)n2C was read as HUVEC inhibit inactive, E coli WT exp inactive, tolC growth inh inactive, H69AR growth 86K inactive, Jurkat tox 60K inactive and Lung fibro prol inactive.
COC(=O)c1cn(NC(=O)c2cc(OC)c(OC)c(OC)c2)c(=O)c2ccccc12 was read as HUVEC inhibit 19.8, E coli WT exp inactive, H69AR growth 86K 18.5 and Lung fibro prol 49.2.
Cc1ccc2c(c1)CCCN2C(=O)c1ccoc1C was read as HUVEC inhibit inactive, E coli WT exp inactive, tolC growth inh inactive, H69AR growth 86K 34, Jurkat tox 60K inactive and Lung fibro prol inactive.
c1ccc(N(c2ccccc2)c2nc(N3CCCC3)nc(-n3ccnc3)n2)cc1 was read as HUVEC inhibit inactive, E coli WT exp inactive, tolC growth inh inactive, H69AR growth 86K 20.1, Jurkat tox 60K inactive and Lung fibro prol inactive.
CCOC(=O)c1cnc(-n2nc(C)cc2C)nc1Nc1ccc(OC)cc1 was read as E coli WT exp inactive.
Screening COc1ccc2nc(NC(=O)CSc3nnnn3C3CCCCC3)sc2c1 returned HUVEC inhibit inactive, E coli WT exp inactive, tolC growth inh 69.4, H69AR growth 86K inactive, Jurkat tox 60K inactive and Lung fibro prol inactive.
O=C(CCN1CCN(c2ccccc2F)CC1)Nc1ccc2c(c1)OCO2 was read as HUVEC inhibit inactive, E coli WT exp inactive, tolC growth inh inactive, H69AR growth 86K inactive and Jurkat tox 60K inactive.
`CCOn1c(=O)c(-c2cc3ccccc3o2)[n+]([O-])c2ccccc21` gave HUVEC inhibit inactive, E coli WT exp inactive, tolC growth inh inactive, H69AR growth 86K inactive, Jurkat tox 60K inactive and Lung fibro prol inactive.
For COc1ccccc1OCc1nc2c3c(-c4ccccc4)c(-c4ccccc4)oc3ncn2n1 the results were HUVEC inhibit inactive, tolC growth inh inactive, H69AR growth 86K 25, Jurkat tox 60K inactive and Lung fibro prol inactive.
Screening COc1cc(N2C(=O)NC3CC2(C)Oc2ccc(Br)cc23)cc(OC)c1OC (centres undefined) returned HUVEC inhibit inactive, tolC growth inh inactive, H69AR growth 86K inactive, Jurkat tox 60K inactive and Lung fibro prol inactive.
For CCCCNC(=O)c1cc2c(=O)n3cccc(C)c3nc2n1C the results were HUVEC inhibit inactive, tolC growth inh inactive, H69AR growth 86K inactive, Jurkat tox 60K inactive and Lung fibro prol inactive.
For CC(C)(C)c1nc(N2CCN(C(=O)c3ccco3)CC2)c2nnn(Cc3ccccc3)c2n1 the results were HUVEC inhibit inactive, E coli WT exp inactive, H69AR growth 86K 11 and Lung fibro prol inactive.
For CC1(C)Nc2ccc(O)cc2-c2c1ssc2=S the results were HUVEC inhibit 27, E coli WT exp inactive, tolC growth inh inactive, H69AR growth 86K inactive and Lung fibro prol inactive.
COc1ccc(/C=N\n2nnc3ccccc32)cc1 was read as E coli WT exp inactive, tolC growth inh inactive and Jurkat tox 60K inactive.
COCc1cc(=O)n2c(-c3ccc(C)cc3)n[nH]c2n1 was read as HUVEC inhibit inactive, E coli WT exp inactive, tolC growth inh inactive, H69AR growth 86K inactive, Jurkat tox 60K inactive and Lung fibro prol inactive.
`COc1ccc(NC(=O)c2cc3c(-c4ccc(OC)c(OC)c4)nn(C)c3s2)cc1OC` gave HUVEC inhibit inactive, E coli WT exp inactive, H69AR growth 86K 9.7 and Lung fibro prol inactive.
Screening COC(=O)C(C)(C(=O)OC)c1ccccc1[N+](=O)[O-] returned HUVEC inhibit inactive, E coli WT exp inactive, H69AR growth 86K inactive and Lung fibro prol inactive.
CNC(=S)N/N=C1\C(=O)c2cccc3cccc1c23 was read as HUVEC inhibit inactive, E coli WT exp inactive, H69AR growth 86K 13 and Lung fibro prol 46.
For CCc1ccc2[nH]c(=O)c(CN(CCCN3CCOCC3)C(=O)Nc3ccccc3)cc2c1 the results were HUVEC inhibit inactive, E coli WT exp inactive, tolC growth inh inactive, H69AR growth 86K inactive, Jurkat tox 60K inactive and Lung fibro prol inactive.
`CC(=O)OC(C(=O)NC1CCCCC1)c1ccncc1` (centres undefined) gave HUVEC inhibit inactive, E coli WT exp inactive, tolC growth inh inactive, H69AR growth 86K inactive, Jurkat tox 60K inactive and Lung fibro prol inactive.
`CCOC(=O)C1=C(Cc2ccc(F)cc2)C(=O)c2ccccc2C1=O` gave HUVEC inhibit 6.5, E coli WT exp inactive, H69AR growth 86K 0.8 and Lung fibro prol inactive.
For CCCC[n+]1ccn(C2=C([O-])c3ccccc3C(=O)/C2=N\S(=O)(=O)c2ccccc2)c1 the results were HUVEC inhibit 5.1, E coli WT exp inactive, H69AR growth 86K 8.6 and Lung fibro prol inactive.
Screening COCCn1c(SCC(=O)Nc2ccc(NC(=O)c3ccco3)c(OC)c2)nc2ccccc2c1=O returned HUVEC inhibit inactive, E coli WT exp inactive, H69AR growth 86K 31.4 and Lung fibro prol inactive.
For COc1ccc(-c2cnc(N)nc2-c2ccc(OC)cc2O)cc1 the results were HUVEC inhibit inactive, E coli WT exp inactive, tolC growth inh inactive, H69AR growth 86K inactive, Jurkat tox 60K inactive and Lung fibro prol inactive.
`COc1ccc(NC(=O)CN2CCN(CC(=O)Nc3ccc4c(c3)OCO4)CC2)cc1` gave HUVEC inhibit inactive, E coli WT exp inactive, tolC growth inh inactive, H69AR growth 86K inactive, Jurkat tox 60K inactive and Lung fibro prol inactive.
For COCCNC(=O)CSc1nc2cc(OC)c(OC)cc2c(=O)n1Cc1ccc(OC)cc1 the results were HUVEC inhibit inactive, E coli WT exp inactive, tolC growth inh inactive, H69AR growth 86K inactive and Lung fibro prol inactive.
For Cc1ncsc1C(=O)Nc1nc2c(s1)CCCC2 the results were HUVEC inhibit inactive, E coli WT exp inactive, tolC growth inh inactive, H69AR growth 86K inactive, Jurkat tox 60K inactive and Lung fibro prol inactive.
For COc1ccc(Nc2nc3c(c(=O)n(C)c(=O)n3C)n2CCO)cc1 the results were HUVEC inhibit inactive, E coli WT exp inactive, tolC growth inh inactive, H69AR growth 86K inactive, Jurkat tox 60K inactive and Lung fibro prol inactive.
For O=C(CSc1nc2ccccc2o1)Nc1nc2c(s1)CCCC2 the results were HUVEC inhibit inactive, tolC growth inh 63, H69AR growth 86K inactive, Jurkat tox 60K inactive and Lung fibro prol inactive.
For CC(Nc1ccc(Cl)cc1)c1cc(Cl)ccc1O (centres undefined) the results were HUVEC inhibit inactive, H69AR growth 86K 39 and Lung fibro prol inactive.
For COc1cccc(-n2sc3c(c2=S)-c2cc(OC)ccc2NC3(C)C)c1 the results were E coli WT exp inactive.

Screening data: PubChem BioAssay, several laboratories
